18 molecules from ChEMBL document CHEMBL2034871, “First-in-class, dual-action, 3,5-disubstituted indole derivatives having human nitric oxide synthase (nNOS) and norepinephrine reuptake inhibitory (NERI) activity for the treatment of neuropathic pain” (J Med Chem, 2012) can be followed below.

Test [1] deals with Nitric oxide synthase, inducible (Homo sapiens, UniProt P35228). The experiment in a line: Inhibition of human iNOS expressed in baculovirus-infected insect sf9 cells assessed as conversion of [3H]-L-arginine to [3H]-L-citrulline preincubated for 15 mins with compound measured after 45 mins by scintillation counting.
The species named for another test is Homo sapiens. The test is described as follows: Selectivity ratio of IC50 for human eNOS to IC50 for human nNOS. A digest of the protocol:
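Recombinant human nNOS and eNOS made in baculovirus-infected Sf9 cells. Buffer: 40 mM HEPES pH 7.4 with 2.4 mM CaCl2, 1 mM MgCl2, 1 mg/mL BSA, 1 mM EDTA, 1 mM DTT, 1 μM FMN/FAD, 10 μM BH4, 1 mM NADPH and 1.2 μM CaM. Compound preincubated 15 min at RT. Started with 24 μM L-arginine plus [3H]arginine. [3H]citrulline separated on DOWEX and counted; background from L-NMMA control; duplicates.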

For a further test, the target named is Cytochrome P450 3A4 (Homo sapiens, UniProt P08684). The experiment in a line: Inhibition of CYP3A4. It counts as ADME.
Test [2] addresses Sodium-dependent noradrenaline transporter (Homo sapiens, UniProt P23975). The test is described as follows: Displacement of [3H]nisoxetine from human NET expressed in CHO cells after 120 mins by scintillation counting. It counts as cell-based. A digest of the protocol: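 Membranes from hNET-transfected CHO cells (20 μg protein) incubated 120 min at 4 °C with 1 nM [3H]nisoxetine in 50 mM Tris-HCl pH 7.4, 120 mM NaCl, 5 mM KCl. Nonspecific binding defined with 1 μM desipramine. Filtered on PEI-soaked GF/B and counted.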
In general terms: Displacement assays read how much labelled ligand stays bound in the presence of the test substance.

A further test concerns the target Nitric oxide synthase 1 (Homo sapiens, UniProt P29475). The test is described as follows: Inhibition of human nNOS expressed in baculovirus-infected insect sf9 cells assessed as conversion of [3H]-L-arginine to [3H]-L-citrulline preincubated for 15 mins with compound measured after 45 mins by scintillation counting.
Another test has as its target T1, Nitric oxide synthase 3 (Homo sapiens, UniProt P29474).
T1 sequence (P29474 whole entry): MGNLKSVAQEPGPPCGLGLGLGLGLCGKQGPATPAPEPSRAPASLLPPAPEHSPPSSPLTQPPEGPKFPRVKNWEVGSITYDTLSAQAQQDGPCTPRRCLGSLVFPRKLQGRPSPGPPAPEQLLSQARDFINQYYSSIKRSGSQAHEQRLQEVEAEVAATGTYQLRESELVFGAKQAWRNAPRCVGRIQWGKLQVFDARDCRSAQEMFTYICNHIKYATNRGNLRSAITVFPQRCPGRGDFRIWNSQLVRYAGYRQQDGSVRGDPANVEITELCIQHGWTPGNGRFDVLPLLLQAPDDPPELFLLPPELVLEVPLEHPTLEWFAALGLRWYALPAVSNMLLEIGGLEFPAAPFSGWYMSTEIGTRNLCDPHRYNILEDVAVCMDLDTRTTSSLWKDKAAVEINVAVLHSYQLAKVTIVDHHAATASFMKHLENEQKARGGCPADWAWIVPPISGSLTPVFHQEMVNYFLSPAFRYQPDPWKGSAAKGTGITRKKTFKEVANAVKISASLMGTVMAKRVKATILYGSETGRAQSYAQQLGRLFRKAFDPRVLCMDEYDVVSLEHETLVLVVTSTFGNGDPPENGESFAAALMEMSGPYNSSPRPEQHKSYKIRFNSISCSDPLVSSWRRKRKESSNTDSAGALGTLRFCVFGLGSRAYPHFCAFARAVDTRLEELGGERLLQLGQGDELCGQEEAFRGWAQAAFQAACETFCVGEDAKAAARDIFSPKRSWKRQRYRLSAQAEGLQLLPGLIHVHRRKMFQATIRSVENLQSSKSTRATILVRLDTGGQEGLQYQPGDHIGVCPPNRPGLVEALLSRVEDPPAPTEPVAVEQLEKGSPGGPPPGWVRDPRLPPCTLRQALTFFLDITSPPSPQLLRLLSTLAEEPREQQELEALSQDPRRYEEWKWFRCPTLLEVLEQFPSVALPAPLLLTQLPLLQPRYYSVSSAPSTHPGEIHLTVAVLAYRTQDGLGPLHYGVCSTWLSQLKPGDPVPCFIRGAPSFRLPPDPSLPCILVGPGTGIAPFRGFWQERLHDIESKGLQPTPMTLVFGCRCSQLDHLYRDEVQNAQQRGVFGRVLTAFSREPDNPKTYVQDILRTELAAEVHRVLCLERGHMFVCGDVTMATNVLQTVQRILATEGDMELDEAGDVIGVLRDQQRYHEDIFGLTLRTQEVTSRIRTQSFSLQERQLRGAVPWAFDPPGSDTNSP
The test is described as follows: Inhibition of human eNOS expressed in baculovirus-infected insect sf9 cells assessed as conversion of [3H]-L-arginine to [3H]-L-citrulline preincubated for 15 mins with compound measured after 45 mins by scintillation counting.

Nitric oxide synthase 1, sequence (P29475 whole entry): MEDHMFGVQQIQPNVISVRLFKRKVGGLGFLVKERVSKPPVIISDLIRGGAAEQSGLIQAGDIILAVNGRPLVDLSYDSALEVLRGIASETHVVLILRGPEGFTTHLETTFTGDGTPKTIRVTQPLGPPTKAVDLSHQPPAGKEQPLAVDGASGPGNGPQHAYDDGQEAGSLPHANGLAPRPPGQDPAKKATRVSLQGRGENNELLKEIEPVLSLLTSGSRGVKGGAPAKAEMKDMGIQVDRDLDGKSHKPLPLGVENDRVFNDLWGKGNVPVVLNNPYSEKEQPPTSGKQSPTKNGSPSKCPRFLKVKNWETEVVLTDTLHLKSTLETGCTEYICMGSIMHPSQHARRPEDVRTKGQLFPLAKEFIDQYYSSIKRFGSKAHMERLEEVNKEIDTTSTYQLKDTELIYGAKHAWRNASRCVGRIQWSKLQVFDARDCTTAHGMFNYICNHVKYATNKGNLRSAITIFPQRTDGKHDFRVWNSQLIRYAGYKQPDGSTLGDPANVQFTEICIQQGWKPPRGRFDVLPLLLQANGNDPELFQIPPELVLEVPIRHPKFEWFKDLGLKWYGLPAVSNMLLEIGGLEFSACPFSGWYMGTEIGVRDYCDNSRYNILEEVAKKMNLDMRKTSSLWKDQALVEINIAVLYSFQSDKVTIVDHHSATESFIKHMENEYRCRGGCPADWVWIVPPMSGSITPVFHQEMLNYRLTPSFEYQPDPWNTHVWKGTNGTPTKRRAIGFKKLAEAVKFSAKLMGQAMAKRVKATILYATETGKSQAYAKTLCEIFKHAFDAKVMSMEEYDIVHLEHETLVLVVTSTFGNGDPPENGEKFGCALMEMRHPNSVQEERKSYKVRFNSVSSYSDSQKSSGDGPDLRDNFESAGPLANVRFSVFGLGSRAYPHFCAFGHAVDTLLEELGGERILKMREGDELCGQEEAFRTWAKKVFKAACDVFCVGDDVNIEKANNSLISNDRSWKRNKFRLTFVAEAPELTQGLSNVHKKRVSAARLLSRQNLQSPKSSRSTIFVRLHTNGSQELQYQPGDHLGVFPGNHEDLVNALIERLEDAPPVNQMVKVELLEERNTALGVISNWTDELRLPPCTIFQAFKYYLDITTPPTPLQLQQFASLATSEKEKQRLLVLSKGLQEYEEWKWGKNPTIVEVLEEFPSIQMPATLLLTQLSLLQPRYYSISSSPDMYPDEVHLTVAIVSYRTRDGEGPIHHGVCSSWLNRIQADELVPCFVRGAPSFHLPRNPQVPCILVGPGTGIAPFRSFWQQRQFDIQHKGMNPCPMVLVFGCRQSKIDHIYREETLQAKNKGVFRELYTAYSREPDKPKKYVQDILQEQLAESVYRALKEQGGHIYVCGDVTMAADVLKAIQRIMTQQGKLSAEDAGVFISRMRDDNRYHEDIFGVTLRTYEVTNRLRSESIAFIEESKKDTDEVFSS
Nitric oxide synthase, inducible, sequence (P35228 whole entry): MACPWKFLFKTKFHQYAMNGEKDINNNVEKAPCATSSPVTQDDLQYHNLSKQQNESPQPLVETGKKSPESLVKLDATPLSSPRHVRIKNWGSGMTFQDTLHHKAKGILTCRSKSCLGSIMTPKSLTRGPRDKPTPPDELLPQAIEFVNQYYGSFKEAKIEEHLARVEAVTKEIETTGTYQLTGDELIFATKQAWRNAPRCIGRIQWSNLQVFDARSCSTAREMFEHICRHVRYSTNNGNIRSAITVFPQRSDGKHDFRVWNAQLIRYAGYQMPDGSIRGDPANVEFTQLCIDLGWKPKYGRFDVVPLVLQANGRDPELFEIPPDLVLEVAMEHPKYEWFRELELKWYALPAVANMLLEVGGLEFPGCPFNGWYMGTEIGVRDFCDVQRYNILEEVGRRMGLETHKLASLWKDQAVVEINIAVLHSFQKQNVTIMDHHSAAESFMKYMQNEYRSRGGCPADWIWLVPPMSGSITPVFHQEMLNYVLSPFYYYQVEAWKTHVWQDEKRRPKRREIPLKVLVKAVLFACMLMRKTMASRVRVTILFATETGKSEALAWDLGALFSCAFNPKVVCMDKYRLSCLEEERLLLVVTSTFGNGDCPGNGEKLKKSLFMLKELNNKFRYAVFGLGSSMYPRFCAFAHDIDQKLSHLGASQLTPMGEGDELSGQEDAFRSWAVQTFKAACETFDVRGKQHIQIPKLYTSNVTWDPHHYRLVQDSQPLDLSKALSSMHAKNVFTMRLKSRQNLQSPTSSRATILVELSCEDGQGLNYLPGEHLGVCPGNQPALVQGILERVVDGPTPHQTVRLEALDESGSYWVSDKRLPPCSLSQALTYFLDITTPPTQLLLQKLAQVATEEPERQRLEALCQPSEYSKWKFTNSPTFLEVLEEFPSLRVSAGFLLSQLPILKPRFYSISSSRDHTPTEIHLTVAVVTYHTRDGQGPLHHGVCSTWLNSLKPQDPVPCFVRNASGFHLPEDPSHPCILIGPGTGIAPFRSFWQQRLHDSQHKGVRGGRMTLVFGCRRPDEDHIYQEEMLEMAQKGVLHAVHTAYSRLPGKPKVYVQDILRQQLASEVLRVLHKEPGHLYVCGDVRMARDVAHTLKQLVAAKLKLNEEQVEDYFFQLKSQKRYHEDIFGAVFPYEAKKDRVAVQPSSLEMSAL
Sodium-dependent noradrenaline transporter, sequence (P23975 whole entry): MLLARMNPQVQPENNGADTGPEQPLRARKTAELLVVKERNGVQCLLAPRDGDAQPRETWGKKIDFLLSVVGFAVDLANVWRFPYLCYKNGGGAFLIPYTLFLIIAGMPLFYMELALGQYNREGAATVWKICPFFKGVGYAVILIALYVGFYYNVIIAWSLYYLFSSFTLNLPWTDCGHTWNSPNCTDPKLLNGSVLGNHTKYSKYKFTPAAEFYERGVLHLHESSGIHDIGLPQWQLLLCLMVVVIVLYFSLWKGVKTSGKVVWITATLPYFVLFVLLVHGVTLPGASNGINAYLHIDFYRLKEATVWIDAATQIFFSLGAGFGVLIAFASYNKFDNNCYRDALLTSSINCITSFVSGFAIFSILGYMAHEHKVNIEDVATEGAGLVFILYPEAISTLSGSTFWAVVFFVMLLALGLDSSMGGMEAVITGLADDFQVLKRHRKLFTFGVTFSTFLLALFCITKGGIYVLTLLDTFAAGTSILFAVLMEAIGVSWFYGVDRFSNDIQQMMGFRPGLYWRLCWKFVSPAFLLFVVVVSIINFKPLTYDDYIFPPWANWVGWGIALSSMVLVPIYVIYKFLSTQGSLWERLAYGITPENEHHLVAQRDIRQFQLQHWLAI
Cytochrome P450 3A4, sequence (P08684 whole entry): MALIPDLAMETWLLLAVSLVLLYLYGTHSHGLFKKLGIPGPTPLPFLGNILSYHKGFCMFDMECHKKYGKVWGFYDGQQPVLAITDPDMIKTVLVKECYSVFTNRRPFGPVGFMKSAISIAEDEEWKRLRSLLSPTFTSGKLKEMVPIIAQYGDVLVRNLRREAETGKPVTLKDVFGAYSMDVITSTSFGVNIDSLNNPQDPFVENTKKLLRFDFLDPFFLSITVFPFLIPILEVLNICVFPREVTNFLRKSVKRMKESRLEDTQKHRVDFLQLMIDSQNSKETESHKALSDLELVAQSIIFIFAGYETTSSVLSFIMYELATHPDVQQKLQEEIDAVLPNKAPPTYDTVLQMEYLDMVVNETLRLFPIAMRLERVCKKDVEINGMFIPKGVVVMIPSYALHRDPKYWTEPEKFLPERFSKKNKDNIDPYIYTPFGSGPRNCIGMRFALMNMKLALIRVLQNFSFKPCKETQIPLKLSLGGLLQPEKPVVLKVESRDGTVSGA

What is called IC50 is the concentration needed to halve the response being measured. As to `CCN[C@H]1CC[C@H](c2c[nH]c3ccc(NC(=N)c4cccs4)cc32)CC1`, in test [1], the IC50 was determined as 155 µM. As to `CN(C)C1CC=C(c2c[nH]c3ccc(/N=C(\N)c4cccs4)cc23)CC1` (racemic), in the test listed under Homo sapiens, the Ratio IC50 is 17. On to `CN[C@H]1CC[C@@H](c2c[nH]c3ccc(NC(=N)c4cccs4)cc32)CC1`, for which the IC50 in test [1] was found to be […]; on Cytochrome P450 3A4, 57.3 µM. With `CNC1CCCC(c2c[nH]c3ccc(NC(=N)c4cccs4)cc23)C1` (single isomer, unassigned; (-)), in test [1], the IC50 is 70 µM. For `CN(C)C1CC=C(c2c[nH]c3ccc(/N=C(\N)c4cccs4)cc23)CC1` (single isomer, unassigned; (+)), the Ratio IC50 in the test filed under Homo sapiens is 114. Consider `CN(C)[C@H]1CC[C@@H](c2c[nH]c3ccc(NC(=N)c4cccs4)cc32)CC1`, for which the IC50 in test [1] turned out to be 26.5 µM; in test [2] it was 0.16 µM; at Nitric oxide synthase 1 it was 0.35 µM; at Nitric oxide synthase 3, 17.5 µM. Besides, in the test listed under Homo sapiens, the Ratio IC50 is 51. On to `CN(C)C1CC=C(c2c[nH]c3ccc(NC(=N)c4cccs4)cc23)CC1` (single isomer, unassigned; (-)), for which the IC50 at Nitric oxide synthase 1 worked out at 0.86 µM. As for `CN[C@H]1CC[C@H](c2c[nH]c3ccc(NC(=N)c4cccs4)cc32)CC1`, in test [1], the IC50 amounted to […]. In the case of `CN(C)C1CC=C(c2c[nH]c3ccc(/N=C(\N)c4cccs4)cc23)CC1` (single isomer, unassigned; (-)), the Ratio IC50 in the test listed under Homo sapiens came to 54.

For `CN(C)C1CC=C(c2c[nH]c3ccc(NC(=N)c4cccs4)cc23)CC1` (single isomer, unassigned; (+)), the IC50 on Nitric oxide synthase 1 amounted to 0.84 µM.

For the molecule `CCN[C@H]1CCC[C@H](c2c[nH]c3ccc(NC(=N)c4cccs4)cc23)C1` (racemic), the IC50 is 54.2 µM in test [1] and 0.76 µM in test [2]. For `CN[C@H]1CCC[C@H](c2c[nH]c3ccc(NC(=N)c4cccs4)cc23)C1` (racemic), the results for the IC50 (in test [1]; in test [2]; at Nitric oxide synthase 3) were 14.5 µM, 0.88 µM and 7.76 µM, respectively. As for `CN(C)C1CC=C(c2c[nH]c3ccc(NC(=N)c4cccs4)cc23)CC1` (racemic), the IC50 in test [1] is 24 µM. Turning to `CNC1CC=C(c2c[nH]c3ccc(/N=C(\N)c4cccs4)cc23)CC1` (racemic), the Ratio IC50 in the test listed under Homo sapiens was determined as 19.

For the molecule `CCNC1CC=C(c2c[nH]c3ccc(NC(=N)c4cccs4)cc23)CC1` (racemic), the Ratio IC50 in the test filed under Homo sapiens stood at 28. In the case of `CN[C@H]1CCC[C@@H](c2c[nH]c3ccc(NC(=N)c4cccs4)cc23)C1` (racemic), the results for the IC50 (in test [1]; in test [2]; on Nitric oxide synthase 3) were 54.1 µM, 2.4 µM and 77.6 µM, respectively. As for `CCN[C@H]1CCC[C@@H](c2c[nH]c3ccc(NC(=N)c4cccs4)cc23)C1` (racemic), the figures for the IC50 in test [1] and in test [2] were 19.2 µM and 1.7 µM, respectively. Regarding `CN(C)[C@H]1CC[C@H](c2c[nH]c3ccc(NC(=N)c4cccs4)cc32)CC1`, the IC50 in test [1] is 149 µM; in test [2], 2.2 µM; on Nitric oxide synthase 1 it was 4.52 µM; at Nitric oxide synthase 3, 284 µM. Besides, in the test filed under Homo sapiens, the Ratio IC50 is 63.
